≈ marks a conversion by molar mass, not a printed value. Each block holds one molecule with its values, some of them ahead of it.
How the values were obtained:
[1] = Oral bioavailability in rat at 1.0 mg/kg; format: ADME, organism-based; details: in vivo
In short: (§1)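 Rat pharmacokinetics after a 1.0 mg/kg oral dose and a 0.5 mg/kg intravenous dose. Blood clearance, oral blood Cmax, brain:blood AUC ratio and oral bioavailability determined.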

[2] = Clearance in rat at 1.0 mg/kg, po and 0.5 mg/kg, iv; format: ADME, organism-based; details: in vivo; in short: as §1
[3] = target: Metabotropic glutamate receptor 5 (Mus musculus, UniProt Q3UVX5); test: Antagonist activity at mGluR5 in mouse astrocytes assessed as inhibition of L-quisqualate induced calcium release by FLIPR assay; format: functional, cell-based
In short: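 Primary cortical astrocytes from CD1 mouse pups aged 1–3 days. Cultures re-plated after 5 days to remove neurons and grown at 37 °C to confluence (10–14 d), then plated for 2 days. Cells pre-incubated with antagonist concentration-response curves and challenged with the day's EC80 of L-quisqualate. Intracellular calcium monitored on FLIPR to give fpKi.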

[4] = Cmax in rat at 1.0 mg/kg, po; format: ADME, organism-based; parameters: dose 1 mg/kg, route oral; details: in vivo; in short: as §1
[5] = target: T1, Metabotropic glutamate receptor 5 (Homo sapiens, UniProt P41594); test: Antagonist activity at human mGluR5 expressed in CHO cells assessed as glutamate induced calcium mobilization
[6] = target: Metabotropic glutamate receptor 1 (Homo sapiens) (UniProt Q13255); test: Antagonist activity at mGluR1
[7] = Ratio of AUC in rat brain to plasma at 1.0 mg/kg, po and 0.5 mg/kg, iv; format: ADME, organism-based; details: read-out: Ratio AUC; in short: as §1
[8] = Cmax in rat brain at 1.0 mg/kg, po; format: ADME, organism-based; parameters: dose 1 mg/kg, route oral
[9] = Solubility of the compound; format: physicochemical
[10] = test system: Brain; test: fCmax in rat brain at 1.0 mg/kg, po; format: ADME, organism-based; parameters: dose 1 mg/kg, route oral; details: in vivo
[11] = target: T1, Metabotropic glutamate receptor 5; test: Antagonist activity at human mGluR5 expressed in CHO cells assessed as […] calcium mobilization; format: functional, cell-based
In short: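 CHO cells stably expressing apo-aequorin, with human mGluR5 expression induced by doxycycline. Calcium mobilisation read by aequorin luminescence. Eleven-point concentration-response curves run in the presence of an EC80 of glutamate. pIC50 is the average of at least two curves.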

[12] = Lipophilicity, log D of the compound at pH 7.4; format: physicochemical; details: buffer
[13] = Fraction unbound in rat brain; format: ADME, tissue-based

T1 sequence (P41594 whole entry): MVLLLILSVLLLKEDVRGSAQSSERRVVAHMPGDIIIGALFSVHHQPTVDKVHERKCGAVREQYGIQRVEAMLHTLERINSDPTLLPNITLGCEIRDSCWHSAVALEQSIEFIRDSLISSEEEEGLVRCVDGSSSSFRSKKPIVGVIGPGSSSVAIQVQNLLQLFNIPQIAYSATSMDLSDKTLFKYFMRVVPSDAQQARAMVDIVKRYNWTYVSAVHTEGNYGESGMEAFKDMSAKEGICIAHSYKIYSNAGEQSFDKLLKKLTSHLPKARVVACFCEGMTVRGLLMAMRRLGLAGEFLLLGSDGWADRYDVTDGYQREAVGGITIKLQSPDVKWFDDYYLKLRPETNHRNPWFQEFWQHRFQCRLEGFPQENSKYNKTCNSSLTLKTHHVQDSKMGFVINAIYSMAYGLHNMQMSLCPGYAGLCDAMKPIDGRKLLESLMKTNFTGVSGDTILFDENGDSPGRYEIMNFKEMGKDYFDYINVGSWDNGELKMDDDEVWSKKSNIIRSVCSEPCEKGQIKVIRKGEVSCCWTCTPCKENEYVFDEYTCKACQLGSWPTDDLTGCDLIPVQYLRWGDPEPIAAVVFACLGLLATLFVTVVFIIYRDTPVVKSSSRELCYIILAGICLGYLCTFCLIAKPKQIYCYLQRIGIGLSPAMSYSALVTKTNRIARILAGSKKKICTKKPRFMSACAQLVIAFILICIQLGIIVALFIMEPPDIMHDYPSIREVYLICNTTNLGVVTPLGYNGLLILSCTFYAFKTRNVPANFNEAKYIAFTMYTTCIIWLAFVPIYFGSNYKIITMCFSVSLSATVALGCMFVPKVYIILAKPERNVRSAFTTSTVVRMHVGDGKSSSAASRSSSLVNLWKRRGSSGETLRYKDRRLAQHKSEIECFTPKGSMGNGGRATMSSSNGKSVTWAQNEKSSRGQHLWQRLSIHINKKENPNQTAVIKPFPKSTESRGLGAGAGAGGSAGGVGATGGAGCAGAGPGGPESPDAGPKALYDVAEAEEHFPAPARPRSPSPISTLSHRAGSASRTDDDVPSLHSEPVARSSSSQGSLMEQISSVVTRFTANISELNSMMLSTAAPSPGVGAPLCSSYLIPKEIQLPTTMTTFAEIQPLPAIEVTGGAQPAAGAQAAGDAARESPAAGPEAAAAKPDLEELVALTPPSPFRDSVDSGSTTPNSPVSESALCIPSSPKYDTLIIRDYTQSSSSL
Sequence of Metabotropic glutamate receptor 1 (Homo sapiens) (Q13255 whole entry, looked up): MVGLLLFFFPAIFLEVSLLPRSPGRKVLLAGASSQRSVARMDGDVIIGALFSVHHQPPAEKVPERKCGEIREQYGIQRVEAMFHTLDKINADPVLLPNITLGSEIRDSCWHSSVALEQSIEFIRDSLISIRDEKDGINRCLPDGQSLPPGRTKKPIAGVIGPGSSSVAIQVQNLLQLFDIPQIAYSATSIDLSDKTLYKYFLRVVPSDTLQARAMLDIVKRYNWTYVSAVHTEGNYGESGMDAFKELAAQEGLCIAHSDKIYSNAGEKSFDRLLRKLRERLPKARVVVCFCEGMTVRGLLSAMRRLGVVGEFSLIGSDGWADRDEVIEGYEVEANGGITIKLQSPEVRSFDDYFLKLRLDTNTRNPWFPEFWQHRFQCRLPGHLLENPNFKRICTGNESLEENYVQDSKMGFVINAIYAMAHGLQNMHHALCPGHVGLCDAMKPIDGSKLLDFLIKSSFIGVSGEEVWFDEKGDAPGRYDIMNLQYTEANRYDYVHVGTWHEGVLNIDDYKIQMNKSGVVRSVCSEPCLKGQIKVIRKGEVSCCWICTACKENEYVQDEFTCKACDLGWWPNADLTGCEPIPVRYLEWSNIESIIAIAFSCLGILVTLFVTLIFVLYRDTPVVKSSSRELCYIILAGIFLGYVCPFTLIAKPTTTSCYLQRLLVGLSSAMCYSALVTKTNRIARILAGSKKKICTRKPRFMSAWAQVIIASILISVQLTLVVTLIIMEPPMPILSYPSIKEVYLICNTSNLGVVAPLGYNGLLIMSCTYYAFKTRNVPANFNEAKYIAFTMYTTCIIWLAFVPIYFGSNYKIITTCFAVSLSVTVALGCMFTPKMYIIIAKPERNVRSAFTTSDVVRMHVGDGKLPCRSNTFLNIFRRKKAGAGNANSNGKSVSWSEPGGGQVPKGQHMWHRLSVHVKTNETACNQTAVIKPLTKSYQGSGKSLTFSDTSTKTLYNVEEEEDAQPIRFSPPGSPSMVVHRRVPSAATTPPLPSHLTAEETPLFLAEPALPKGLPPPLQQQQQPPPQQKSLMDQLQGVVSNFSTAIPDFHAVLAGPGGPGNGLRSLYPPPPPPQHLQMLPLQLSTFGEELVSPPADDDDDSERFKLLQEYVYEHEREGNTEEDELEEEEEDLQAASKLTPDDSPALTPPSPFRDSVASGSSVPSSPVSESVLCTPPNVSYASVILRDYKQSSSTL
Sequence of Metabotropic glutamate receptor 5 (Mus musculus, UniProt Q3UVX5) (Q3UVX5 whole entry): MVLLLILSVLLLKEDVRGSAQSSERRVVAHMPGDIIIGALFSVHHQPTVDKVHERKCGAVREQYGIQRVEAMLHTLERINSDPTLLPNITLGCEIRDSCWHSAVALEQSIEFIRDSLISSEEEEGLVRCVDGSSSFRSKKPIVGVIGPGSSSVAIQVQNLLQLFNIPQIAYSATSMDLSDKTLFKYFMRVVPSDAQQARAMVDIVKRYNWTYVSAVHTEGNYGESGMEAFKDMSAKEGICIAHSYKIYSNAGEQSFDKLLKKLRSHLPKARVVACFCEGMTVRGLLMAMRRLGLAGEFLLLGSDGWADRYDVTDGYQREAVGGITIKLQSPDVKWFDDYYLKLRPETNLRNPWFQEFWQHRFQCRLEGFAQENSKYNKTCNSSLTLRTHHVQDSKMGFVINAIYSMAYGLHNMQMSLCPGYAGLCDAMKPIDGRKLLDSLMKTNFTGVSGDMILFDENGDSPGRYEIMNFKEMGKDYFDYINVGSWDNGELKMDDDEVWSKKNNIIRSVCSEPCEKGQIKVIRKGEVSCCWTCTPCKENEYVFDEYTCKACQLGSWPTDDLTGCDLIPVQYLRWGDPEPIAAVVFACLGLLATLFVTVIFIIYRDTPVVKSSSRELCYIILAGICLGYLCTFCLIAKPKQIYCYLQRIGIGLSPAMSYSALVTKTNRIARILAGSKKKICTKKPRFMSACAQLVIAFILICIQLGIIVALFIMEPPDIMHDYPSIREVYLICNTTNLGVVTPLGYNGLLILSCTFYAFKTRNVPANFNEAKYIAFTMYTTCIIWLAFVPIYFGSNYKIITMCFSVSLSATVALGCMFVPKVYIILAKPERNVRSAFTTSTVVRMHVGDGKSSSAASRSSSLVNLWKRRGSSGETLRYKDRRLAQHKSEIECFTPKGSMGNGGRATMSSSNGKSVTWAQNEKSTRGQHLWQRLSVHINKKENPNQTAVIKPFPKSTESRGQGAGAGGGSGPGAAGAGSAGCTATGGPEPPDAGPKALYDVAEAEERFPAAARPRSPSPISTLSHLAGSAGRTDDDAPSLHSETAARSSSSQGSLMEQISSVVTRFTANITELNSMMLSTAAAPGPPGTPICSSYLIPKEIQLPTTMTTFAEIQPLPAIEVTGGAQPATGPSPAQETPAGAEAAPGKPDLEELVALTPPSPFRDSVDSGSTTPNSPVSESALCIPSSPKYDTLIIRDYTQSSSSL

Compound: Cc1c(C(C)OC(=O)NC2CCCCC2)sc2ncnn12 (stereo not given)
IC50 [11]: 3.16 µM

Compound: Cc1c(C(C)OC(=O)Nc2ccccc2Cl)sc2ncnn12 (stereo not given)
IC50 [11]: 0.501 µM

Compound: Cc1c(C(C)OC(=O)Nc2cccc(Cl)c2)sc2ncnn12 (stereo not given)
logD [12]: 2.9
IC50 [11]: 0.0398 µM
fraction unbound [13]: 0.009

Compound: Cc1c(C(C)OC(=O)Nc2ccc(Cl)cc2)sc2ncnn12 (stereo not given)
IC50 [11]: 2.51 µM

Compound: Cc1c(C(C)OC(=O)Nc2cccc(F)c2)sc2ncnn12 (stereo not given)
logD [12]: 2.6
IC50 [11]: 0.0501 µM
fraction unbound [13]: 0.017

Compound: Cc1c(COC(=O)Nc2ccccc2)sc2ncnn12
IC50 [5]: > 31.6 µM

Compound: O=C(Nc1ccccc1)OCc1cn2ncnc2s1
IC50 [5]: > 31.6 µM

Compound: Cc1c(C(C)OC(=O)N(C)c2ccccc2)sc2ncnn12 (stereo not given)
IC50 [5]: > 31.6 µM

Compound: Cc1c(C(C)OC(=O)Nc2cccnc2)sc2ncnn12 (stereo not given)
logD [12]: 1
IC50 [5]: 0.316 µM
fraction unbound [13]: 0.28

Second part, the molecule after the results:

bioavailability [1]: 28%
clearance [2]: 48 mL/min/kg
IC50 [3]: 0.0316 µM
Cmax [4]: 63 ng/mL
IC50 [5]: 0.0398 µM
IC50 [6]: 31.6 µM
Kp [7]: 2
Cmax [8]: 250 nM
solubility [9]: 166 µg/mL (≈ 549 µM)
fCmax [10]: 30 nM
Compound: Cc1c([C@@H](C)OC(=O)Nc2ccccc2)sc2ncnn12

IC50 [11]: 0.01 µM
Compound: Cc1c(C(C)OC(=O)Nc2ccccc2)sc2nc(Cl)nn12 (stereo not given)

IC50 [11]: 0.0126 µM
Compound: Cc1c(C(C)OC(=O)Nc2ccccc2)sc2nc(C3CC3)nn12 (stereo not given)

logD [12]: 3.7
IC50 [11]: 0.00794 µM
fraction unbound [13]: < 0.001
Compound: Cc1c(C(C)OC(=O)Nc2ccccc2)sc2nc(-c3cccs3)nn12 (stereo not given)

IC50 [11]: 0.01 µM
Compound: Cc1c(C(C)OC(=O)Nc2ccccc2)sc2nc(-c3ccc(F)cc3)nn12 (stereo not given)

IC50 [11]: 0.0398 µM
Compound: Cc1c(C(C)OC(=O)Nc2ccccc2)sc2nc(C(F)(F)F)nn12 (stereo not given)

IC50 [5]: 10 µM
Compound: CC(OC(=O)Nc1ccccc1)c1cn2ncnc2s1 (stereo not given)

IC50 [5]: > 10 µM
Compound: Cc1c([C@H](C)OC(=O)Nc2ccccc2)sc2ncnn12

logD [12]: 2.4
IC50 [5]: 0.0126 µM
fraction unbound [13]: 0.003
Compound: Cc1c(C(C)OC(=O)Nc2ccccc2)sc2nccn12 (stereo not given)

IC50 [5]: 0.126 µM
Compound: Cc1c(C(C)OC(=O)Nc2ccccc2)sc2nncn12 (stereo not given)

logD [12]: 2
IC50 [5]: 0.0631 µM
fraction unbound [13]: 0.068
Compound: Cc1c(C(C)OC(=O)Nc2cccc(F)c2)sc2nncn12 (stereo not given)

bioavailability [1]: 100%
clearance [2]: 33 mL/min/kg
IC50 [3]: 0.0316 µM
Cmax [4]: 210 ng/mL
IC50 [5]: 0.0398 µM
IC50 [6]: > 50.1 µM
Kp [7]: 0.2
solubility [9]: 31 µg/mL (≈ 96.8 µM)
Compound: Cc1c([C@@H](C)OC(=O)Nc2cccc(F)c2)sc2nncn12

IC50 [5]: > 31.6 µM
Compound: Cc1c(C(C)OC(=O)Nc2ccccc2)sc2ncnn12 (stereo not given)

— ChEMBL document CHEMBL1629432, “The identification of novel orally active mGluR5 antagonist GSK2210875” (Bioorg Med Chem Lett, 2010)
